# Most compounds without a hit are left out; they make up all but 2.4% or so of the library.
# NadD block = inhibitors of S. aureus NadD, primary screen, biochemical, colorimetric, uHTS; Nicotinate-nucleotide adenylyltransferase NadD (Staphylococcus aureus N315); purified NadD enzyme, colorimetric absorbance read-out; inhibition, % at 20 µM; 360,000 tested, 0.78% active; AID 602399, 2012; in the data active means inhibition above about 26%
# DNMT1 block = human DNMT1 methyltransferase inhibitors, primary screen, biochemical, molecular beacon, fluorescence, HinP1I cleavage, uHTS. AID 588458, 2011. 360,000 tested, 0.83% active. DNA (cytosine-5)-methyltransferase 1 (Homo sapiens), P26358. inhibition (reported as % activation of signal), % at 10 µM; in the data active means inhibition above about 50%
# Target sequence (P26358 504-1616 limits assumed): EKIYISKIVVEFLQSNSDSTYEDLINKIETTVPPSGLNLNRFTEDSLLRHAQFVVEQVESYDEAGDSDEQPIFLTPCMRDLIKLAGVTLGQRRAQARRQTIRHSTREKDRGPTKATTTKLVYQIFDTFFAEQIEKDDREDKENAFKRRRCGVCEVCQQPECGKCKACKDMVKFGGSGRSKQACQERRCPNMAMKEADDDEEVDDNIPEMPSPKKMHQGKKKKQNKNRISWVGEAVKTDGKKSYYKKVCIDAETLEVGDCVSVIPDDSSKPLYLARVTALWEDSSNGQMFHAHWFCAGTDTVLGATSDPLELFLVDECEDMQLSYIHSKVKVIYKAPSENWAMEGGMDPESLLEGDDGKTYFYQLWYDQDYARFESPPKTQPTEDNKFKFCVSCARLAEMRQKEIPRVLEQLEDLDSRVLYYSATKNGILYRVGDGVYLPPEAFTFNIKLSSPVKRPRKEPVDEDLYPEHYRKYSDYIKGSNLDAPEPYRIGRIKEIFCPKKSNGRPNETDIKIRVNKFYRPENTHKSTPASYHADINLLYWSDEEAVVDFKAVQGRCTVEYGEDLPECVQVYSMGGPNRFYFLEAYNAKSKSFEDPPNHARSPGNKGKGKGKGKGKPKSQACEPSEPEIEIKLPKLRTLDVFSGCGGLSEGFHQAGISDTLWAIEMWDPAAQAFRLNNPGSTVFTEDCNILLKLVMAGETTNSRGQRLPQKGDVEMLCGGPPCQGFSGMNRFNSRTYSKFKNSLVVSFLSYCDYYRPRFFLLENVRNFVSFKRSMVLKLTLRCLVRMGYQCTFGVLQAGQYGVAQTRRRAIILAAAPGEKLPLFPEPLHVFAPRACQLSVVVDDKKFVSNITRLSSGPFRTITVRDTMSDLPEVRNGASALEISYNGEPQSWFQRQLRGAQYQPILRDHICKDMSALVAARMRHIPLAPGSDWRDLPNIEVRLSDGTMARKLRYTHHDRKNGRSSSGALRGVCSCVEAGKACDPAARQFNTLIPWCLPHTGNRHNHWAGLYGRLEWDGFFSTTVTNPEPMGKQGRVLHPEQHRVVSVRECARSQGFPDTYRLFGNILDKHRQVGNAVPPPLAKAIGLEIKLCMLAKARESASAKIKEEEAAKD
# LMPTP inh = LMPTP phosphatase inhibitors, primary screen, biochemical, fluorescence intensity, uHTS; Low molecular weight phosphotyrosine protein phosphatase (Homo sapiens), P24666; AID 651560, 2012; inhibition, % at 20 µM; 360,000 tested, 0.22% active; recombinant LMPTP-A, OMFP fluorogenic substrate;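 active means compounds that cut the enzyme signal by at least half of the control window in the single-dose screen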
#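 Assay system: LMPTP-A enzyme. Input: 0.625 nM LMPTP-A final. Probe or stimulus: 400 µM OMFP. Compound dosing: single 20 µM dose. Schedule: 50 min dark incubation at room temperature. Detection: fluorescence intensity of OMFP turnover product. Read-out: percent inhibition versus substrate-only and uninhibited controls. Benchmarks: no-enzyme low control, uninhibited high control.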
# Scp-1 inhibitor = Scp-1 phosphatase inhibitors, primary screen, biochemical, colorimetric, uHTS. AID 493091, 2011. Carboxy-terminal domain RNA polymerase II polypeptide A small phosphatase 1 (Homo …. inhibition, % at 20 µM. 340,000 tested, 0.88% active. Recombinant Scp1, phosphopeptide, malachite green phosphate absorbance;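 active means inhibition above about 50% at 20 µM, limit read from the data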
#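 Test system: SCP-1 catalytic domain; Buffer or medium: Acidic Tris acetate buffer with magnesium and detergent; Also added: Phosphorylated 17-residue peptide substrate; Compound: single 20 µM dose, 1% DMSO; Schedule: enzyme reaction 45 min at room temperature, colour 5 min, stabilisation 30 min; Signal: Phosphate-binding colour reagent, absorbance read at 630 nm.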
# SUMO1-SIM PPI = modulators of SUMO1 protein-protein interactions, primary screen, biochemical, uHTS; inhibition, % at 20 µM; SUMO1 binding to a labelled peptide, TR-FRET, 1 h; 360,000 tested, 0.33% active; in the data active means inhibition above about 37%
# STEP inh = STEP phosphatase inhibitors, primary screen, biochemical, fluorescence intensity, uHTS | recombinant STEP, OMFP fluorogenic substrate | Tyrosine-protein phosphatase non-receptor type 5 (Homo sapiens), P54829 | inhibition, % at 20 µM | 360,000 tested, 0.25% active;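 active means inhibition at 20 µM, scaled per plate between control wells, above about 37%, limit read from the data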
#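 medium = Bis-Tris buffer pH 6.0, 2.5 mM DTT, 0.005% Tween 20 | test system = STEP (striatal-enriched tyrosine phosphatase) enzyme, cell-free | measure = normalized % inhibition | compound dosing = 20 µM, 1% DMSO | also added = 25 µM OMFP | schedule = reaction 20 min, ambient temperature | measured by = fluorescence read at 480 nm ex / 540 nm em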
# NadD conf = inhibitors of S. aureus NadD, confirmation, biochemical, colorimetric, single concentration; shares compounds with NadD block; purified S. aureus NadD, colorimetric enzyme assay; inhibition, % at 20 µM; 2,000 tested, 13% active; AID 624309, 2012; in the data active means inhibition mostly above about 42%, no sharp cut-off; inactive means mostly below about 42%
# Numbers stand for hits; 0 = inactive; - = not tested or not shown.
SMILES,NadD block,DNMT1 block,LMPTP inh,Scp-1 inhibitor,SUMO1-SIM PPI,STEP inh,NadD conf
CCCn1c(C(C)Nc2nc(-c3ccc(OC)cc3)cs2)nc2ccccc21 (stereo unspecified),0,0,0,0,0,0,-
O=C(c1cccc(S(=O)(=O)N2CCN(c3ccc(F)cc3)CC2)c1)N1CCN(c2ccccc2O)CC1,38.1,0,0,0,0,0,0
Cc1c(C(=O)N2CCCCC2)nn(-c2ccc(Cl)cc2)c(=O)c1C#N,0,0,0,0,0,0,-
Cc1ccc(-c2[nH]c3cc(C(=O)NCCCn4ccnc4)ccc3c(=O)c2O)cc1,54,0,51,0,0,0,0
Nc1c(C(=O)NCc2ccco2)c2nc3ccccc3nc2n1CCc1ccc(F)cc1,38,0,0,0,0,0,0
C[C@@H]1CN([C@@H](C)CO)C(=O)c2cccc(NS(C)(=O)=O)c2O[C@H]1CN(C)Cc1ccc(Oc2ccccc2)cc1,0,0,0,0,0,0,-
O=C(NCc1ccon1)C1CCC(=O)N(CCc2ccc(Cl)cc2)C1 (stereo unspecified),0,0,0,0,0,0,-
CC1(C)CC(=O)C2=C(C1)c1c(ccc3ccccc13)NC2c1ccc(OCC(=O)O)cc1 (stereo unspecified),0,0,0,0,0,0,-
O=c1[nH]c(C2CCN(S(=O)(=O)c3ccc4c(c3)OCCO4)CC2)nc2c1nnn2Cc1c(F)cccc1Cl,33,0,0,0,0,0,0
CCCCOc1ccc(C(=O)NN2C(=O)NC3(CCCCC3)C2=O)cc1OC,0,0,0,0,0,0,-
O=C(Nc1cccc(S(=O)(=O)N2CCCCC2)c1)c1c2c(nc3ccccc13)CCN(Cc1ccccc1)C2,30,0,0,0,0,0,0
COC(=O)c1ccccc1-c1ccc(/C=N/NC(=O)c2cc3ccccc3o2)o1,0,0,0,0,0,0,-
COc1cc(NS(=O)(=O)c2ccc(NC(=S)NC(=O)c3sc4ccccc4c3Cl)cc2)ncn1,50,0,0,0,0,0,0
C[C@@H]1CCCCO[C@H](CN(C)S(=O)(=O)c2ccc(F)cc2)[C@@H](C)CN([C@H](C)CO)C(=O)c2cc(NC(=O)Nc3ccc(C(F)(F)F)cc3)ccc2O1,35,0,0,-,0,0,0
O=C(/C=C\Nc1ccc(Br)cc1)c1cccnc1,0,0,0,0,0,0,-
C=C(C)CN=C1SC(C(=O)Nc2sc3c(c2C(=O)OC)CCC3)C(N)=C1C(N)=O (stereo unspecified),0,0,0,0,0,0,-
Cc1cccc2cc3c(nc12)SC(=NCC1CCCO1)N(Cc1ccco1)C3 (stereo unspecified),0,0,0,0,0,0,-
O=C(N/N=C/c1ccc([N+](=O)[O-])o1)c1cn(-c2ccccc2)nc1-c1ccc(Cl)cc1,36,50,0,0,0,0,0
FC(F)(F)c1ccccc1Cc1c(-c2ccco2)nc2ccc(Br)cn12,37,0,0,-,0,0,0
Cc1ccc(S(=O)(=O)Nc2cccc(-c3ccc(N4CCCCCC4)nn3)c2)c(C)c1,42,0,0,0,0,0,0
COc1ccc(/C=N\NS(=O)(=O)c2ccc(Br)cc2)cc1COc1ccccc1[N+](=O)[O-],45.6,0,0,0,0,0,0
O=c1[nH]c(C2CCCN(S(=O)(=O)c3ccccc3)C2)nc2c1nnn2Cc1ccccc1 (stereo unspecified),0,0,0,0,0,0,-
COc1ccc(/C=c2/sc3n(c2=O)C(c2ccccc2OC)C2=C(N=3)c3ccccc3CC2)cc1O (stereo unspecified),53,0,0,0,0,0,0
CC(=O)Nc1cc(NC(C)=O)cc(C(=O)OCC(=O)c2ccc3c(c2)NC(=O)CO3)c1,0,0,0,0,0,0,-
Cc1csc2nc3cc(C(N)=O)ccc3c(=O)n12,0,0,0,0,0,0,-
SMILES,NadD block,DNMT1 block,LMPTP inh,Scp-1 inhibitor,SUMO1-SIM PPI,STEP inh,NadD conf
CCOc1ccc(CCN2C(=S)N([C@@H](Cc3ccc(O)cc3)CN3CCC[C@@H]3CN3C(=S)NC[C@@H]3CC(C)C)C[C@@H]2Cc2ccc(O)cc2)cc1,48,0,0,-,0,0,0
O=C1NC(=Nc2ccccc2)S/C1=C/c1cccnc1,0,0,0,0,0,0,-
O=C(Nc1nnc(S(=O)(=O)N2CCCCCC2)s1)c1ccc(Cl)cc1,31.1,0,0,0,0,0,0
Cc1noc(C)c1C(=O)OC(C)C(=O)Nc1ccc(C(N)=O)cc1 (stereo unspecified),0,0,0,0,0,0,-
N#CCSc1nc2ccccc2c(=O)n1CC1CCCC1,0,0,0,0,0,0,-
CCOc1ccc(CCN2C(=O)C(=O)N([C@@H](Cc3ccc(O)cc3)CN3CCC[C@H]3CN3C(=O)C(=O)NC[C@@H]3Cc3ccccc3)C[C@@H]2Cc2ccc(O)cc2)cc1,30,-,0,-,0,-,0
COC(=O)c1sccc1NC(=S)Nc1cc(C)ccc1OC,0,0,0,0,0,0,-
CN(c1cccc(NC(=O)c2ccc(N(C)S(=O)(=O)c3ccccc3)cc2)c1)S(C)(=O)=O,0,0,0,0,0,0,-
Cc1ccc(Cn2c(C(CO)Nc3nc(-c4ccc(Cl)c([N+](=O)[O-])c4)cs3)nc3ccccc32)cc1 (stereo unspecified),51.5,0,0,0,0,0,0
CCCOc1ccc(C(=O)NNC(=S)NC(=O)c2cc(-c3ccc(Cl)cc3)nc3ccccc23)cc1,79,0,0,0,0,0,0
CCNC(=O)C1CCCN(C(=O)c2cccc(Cl)c2)CC1 (stereo unspecified),0,0,0,-,0,0,-
COc1ccc(CN(CC(=O)NCc2ccccc2)C(=O)CCC(=O)Nc2cc(C)ccn2)cc1,0,0,0,0,0,0,-
Cc1ccc(Nc2nc3ccccc3nc2Nc2c(C)n(C)n(-c3ccccc3)c2=O)cc1,35,0,0,0,0,0,0

# High-throughput results (PubChem)
